SR-BI DiI inh – inhibitors of SR-BI mediated HDL lipid uptake, primary screen, ldlA[mSR-BI] cells, fluorescence, single point | Scavenger receptor class B member 1 (Mus musculus), Q61009 | ldlA[mSR-BI] CHO cells, DiI-HDL uptake fluorescence, 3 h | inhibition, % at 12.5 µM | 320,000 tested, 0.96% active;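 active = mean replicate inhibition of at least 70% and a set share of replicates each scoring 70 or more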;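 also: 0% = median of neutral control wells and 100% = median of positive control wells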
Target sequence (Q61009 whole entry, looked up): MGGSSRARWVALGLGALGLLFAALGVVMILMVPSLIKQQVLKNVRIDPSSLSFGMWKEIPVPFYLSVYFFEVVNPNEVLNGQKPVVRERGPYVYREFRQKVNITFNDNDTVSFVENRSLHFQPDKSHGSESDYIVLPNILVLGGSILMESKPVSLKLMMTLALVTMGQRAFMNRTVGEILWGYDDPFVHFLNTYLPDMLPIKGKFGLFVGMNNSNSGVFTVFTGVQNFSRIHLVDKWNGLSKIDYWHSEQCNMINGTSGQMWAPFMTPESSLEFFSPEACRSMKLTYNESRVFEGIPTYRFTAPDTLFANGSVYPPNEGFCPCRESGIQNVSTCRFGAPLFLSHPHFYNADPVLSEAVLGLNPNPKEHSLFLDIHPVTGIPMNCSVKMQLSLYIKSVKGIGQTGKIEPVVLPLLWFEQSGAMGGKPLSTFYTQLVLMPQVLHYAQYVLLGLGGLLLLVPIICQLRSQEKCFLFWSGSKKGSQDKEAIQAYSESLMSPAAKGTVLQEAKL
SR-BI uptake up – activators of SR-BI mediated DiI-HDL uptake, primary screen, ldlA[mSR-BI] CHO cells, DiI fluorescence | activation, % at 12.5 µM | AID 504775, 2011 | 3 h; 100 = double the neutral-control signal | 320,000 tested, 0.096% active;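 active = mean replicate activation of at least 60% and every replicate at or above 60%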;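 also: 0% = median plate neutral-control signal and 100% = twice that signal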
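Assay system: LDL receptor-deficient CHO ldlA cells overexpressing murine SR-BI / Medium: BSA-supplemented, HEPES-buffered Ham's F12, pH 7.4 / Probe or stimulus: DiI-labelled HDL at 10 µg/mL final / Timing: compound with DiI-HDL co-incubation, 3 h at 37 °C / Technique: bottom-read cell fluorescence after medium removal, ex 550/em 595 nm / Measure: HDL uptake via cellular fluorescence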
MITF act – activators of MITF-driven TRPM1 promoter reporter, primary screen, cell-based, SK-MEL-5, luciferase, single point. activation, % at 12.5 µM. SK-MEL-5 TRPM1-promoter luciferase, 24 h; % of positive control, neutral wells = 0. AID 588334, 2011. 300,000 tested, 0.75% active;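 active = mean activation of at least 80% with every replicate also reaching 80%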;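 also: 0% = neutral control wells and 100% = parthenolide positive control wells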
Wnt bcat act – Wnt/beta-catenin pathway activators, primary screen, cell-based, plate reader, single point | 300,000 tested, 1.2% active | Wnt/beta-catenin reporter cell assay, activator | activation, % at 9.35 µM; in the data active = activation above about 30%, passing the limit was not always enough;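 also: 0% = neutral control wells and 100% = positive control wells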
HSF-1 act – HSF-1 activators, primary screen, NIH3T3-HGL cells, MG132 stress, luminescence, single point; NIH3T3-HGL HSF-1 luciferase reporter, 8 h; 100% = twice DMSO control signal; activation, % at 9 µM; 300,000 tested, 1.7% active;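 active = mean replicate activation of at least 50% with a set share of replicates each reaching 50%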;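 also: 0% = median of the neutral control wells and 100% = twice that signal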
* marks the source's active call; other numbers are inactive results; ? = inconclusive; nt = no result given. Shown are actives, neighbours in structure and some others; about 3.6% of the full set was active somewhere.

SMILES	SR-BI DiI inh	SR-BI uptake up	MITF act	Wnt bcat act	HSF-1 act
Cc1[nH]c2ccccc2c1CC(=O)Nc1ccc(Nc2cccnc2)c(-c2ccc(C(C)(C)C)cc2)c1	nt	nt	nt	-5	nt
CCOc1cc(C2C(C(=O)N3CCCCC3)=C(C)NC3=C2C(=O)CC(C)(C)C3)ccc1O (configuration not stated)	-28	28	-5	54*	0
COc1ccc(C2=Nc3ccccc3N(C(=O)c3ccc(C(F)(F)F)cc3)C2C(=O)NCc2ccccc2)cc1 (configuration not stated)	nt	nt	nt	2	nt
Cn1c(-c2ccc(F)c(F)c2)cc2onc(-c3ccccc3)c2c1=O	12	-12	116*	64*	nt
O=C(N/N=C/c1cc(Cl)ccc1O)C(=O)Nc1ccccc1OC(F)(F)C(F)F	119*	-119	-66	nt	nt
O=C(Nc1ccc2c(c1)CCCN2C(=O)c1cccs1)c1cccc(F)c1	42	-42	32	7	60*
c1ccc2c(c1)COc1c3ncccc3nn1-2	nt	nt	nt	7	nt
CCCC(=O)Nc1nc(C)c(-c2csc(Nc3ccccc3OC)n2)s1	40	-40	-8	-2	3
CCC(c1nnnn1-c1c(C)cccc1C)N1CCCN(Cc2ccc(F)cc2)CC1 (configuration not stated)	nt	nt	nt	-4	nt
CC(=O)N/N=c1\sc2ccccc2n1C	2	-2	-18	0	8
CCCN(C(=O)c1cc(S(=O)(=O)N(C)c2ccc(OCC)cc2)ccc1C)C1CCS(=O)(=O)C1 (configuration not stated)	-17	17	5	-1	nt
CCCCN1C(=O)C(CC(=O)NCCc2ccccn2)CC(C(=O)N(CC)CC)=C1C (configuration not stated)	nt	nt	nt	-3	nt
CCC(C)Nc1nc(Cl)nc(N(C#N)CN2C(=O)c3ccccc3S2(=O)=O)n1 (configuration not stated)	-12	12	-67	nt	76*
C=CCNc1ncnc2c1ncn2[C@H]1CN(Cc2ccc(F)cc2)C[C@@H](CO)O1	nt	nt	nt	-1	nt
O=S(=O)(c1ccccc1Br)N(Cc1ccccc1)CC(O)COCc1ccccc1 (configuration not stated)	6	-6	10	-2	nt
COc1ccc(Nc2nc3ccccc3n2C)cc1	-6	6	65	41*	39
CCn1c(O)c(/C=C2\C=Nc3ccccc32)sc1=Nc1ccc(C)cc1	63	-63	-6	-7	20
O=c1cc(-c2ccccc2)oc2ccc(Br)cc12	-15	15	47	?	nt
Cc1ccc(O)c(-c2cc(C(F)(F)C(F)F)[nH]n2)c1	20	-20	22	-3	80*
Cc1ccc(S(=O)(=O)N2CCC(C(=O)Nc3ncccc3O)CC2)cc1	13	-13	-8	-4	nt
O=C(Nc1nc2c(s1)CCCC2)c1ccc(N2C(=O)CCC2=O)cc1	58	-58	37	-1	34
Cc1ccc(O)c(N=Nc2ccccc2)n1	5	-5	68	41*	37
COc1ccc(S(=O)(=O)CCC(=O)NC2CCCCC2)cc1	1	-1	0	-7	3
CCCc1c(C(=O)N/N=C(\CC)c2ccccc2)nnn1-c1nonc1N	nt	nt	nt	0	nt
O=C(N/N=C/c1ccc(C(F)(F)F)cc1)c1ccncc1	23	-23	nt	-2	1
SMILES	SR-BI DiI inh	SR-BI uptake up	MITF act	Wnt bcat act	HSF-1 act
CCOc1ccc(N=C(/C(C(=O)C(=O)N2CCOCC2)=C(\O)c2ccccc2)c2ccccc2)cc1	2	-2	87*	10	30
CCOc1cc(/C=N/O)ccc1OCc1ccc(C)cc1	-9	9	49	15	33
N/C(=N\OC(=O)c1ccc(Cl)cc1Cl)c1ccccc1	11	-11	-9	nt	-59
C[C@H]1CN([C@@H](C)CO)C(=O)c2cccc(NC(=O)Nc3ccc(C(F)(F)F)cc3)c2O[C@@H]1CN(C)Cc1ccc(Cl)c(Cl)c1	75*	-75	-47	-7	nt
CCOc1ccc(C(=O)NCC(=O)NCCSc2ccc(Br)cc2)cc1OCC	87*	-87	-8	-5	nt
O=C(N/N=C/c1ccc(Br)s1)c1ccco1	-6	6	?	43*	-8
Cn1cc(C(=O)c2ccc(Cl)cc2Cl)cc1C(=O)N/N=C(\N)COc1cccc(C(F)(F)F)c1	81*	-81	2	nt	17
COC(=O)C1=C(C)NC2=C(C(=O)CC(C)(C)C2)C1c1cn(Cc2ccc(Br)cc2)nc1-c1ccccc1 (configuration not stated)	16	-16	-4	nt	74*
COc1ccc(-c2csc(C(C)(O)c3ccccc3)n2)cn1 (configuration not stated)	nt	nt	nt	8	nt
Cc1ccc(CNC(=O)COc2ccc(C)nc2[N+](=O)[O-])cc1	2	-2	1	3	-3
CCOC(=O)CC(S(=O)(=O)c1ccccc1)S(=O)(=O)c1ccccc1	nt	nt	nt	-4	nt
COc1ccc(NC(=O)Cc2csc(NC(=O)Nc3ccccc3OC)n2)c(OC)c1	64	-64	-1	0	0
Cc1ccc(/C=C/C(=O)Nc2ccc(N(C)C)cc2)o1	16	-16	115*	nt	6
COc1ccc(NC(=O)C2(C)Cc3c(-c4cccc(C(N)=O)c4)ccnc3O2)cn1 (configuration not stated)	nt	nt	nt	-1	nt
O=S(=O)(Nc1cccc2cccnc12)c1ccccc1	-5	5	-89	4	94*
Cc1onc(-c2ccccc2)c1C(=O)c1ccccc1	4	-4	nt	2	6
Cc1ccccc1CSc1nsc(N)n1	7	-7	nt	nt	61*
O=C(CS(=O)c1ccc(C(F)(F)F)cc1[N+](=O)[O-])Oc1ccc(Cl)cc1 (configuration not stated)	1	-1	-30	17	73*
O=c1[nH]cc(CCCc2ccccc2)c(=O)[nH]1	nt	nt	nt	4	nt
C(/C=C/c1ccccc1)=N/N1CCN(c2ccccc2)CC1	13	-13	94*	-1	29
COc1ccccc1N(CC(O)CN1CCC(C)CC1)S(=O)(=O)c1ccccc1 (configuration not stated)	-10	10	12	0	57*
Cc1ccc(-c2nc(NC(=O)c3nn(C)cc3[N+](=O)[O-])sc2C)cc1C	74*	-74	-79	-14	-84
C/C(CC(=O)Nc1ccc(Cl)cc1C(F)(F)F)=N\NC(=O)c1cccs1	21	-21	-7	10	65*
CC1CCN(S(=O)(=O)c2ccc(C(=O)Nc3ccccn3)cc2)CC1	-5	5	52	20	6
COc1ccc(NC(=O)c2csc3c2CCCCC3)c(OC)c1	50	-50	11	-2	29
Cc1ccc(-c2noc(-c3cccs3)n2)cc1	23	-23	17	25	30
Cc1cc(C)nc(N(C#N)CN2C(=O)c3ccccc3C2=O)n1	-7	7	4	1	12
Cc1nnc(NC(=O)c2ccc(Br)cc2)s1	-12	12	94*	9	37
COc1ccc(/C=C/C(=O)C23CC4CC(CC(C4)C2)C3)cc1CN1CCOCC1	13	-13	-5	nt	122*
